From ChEMBL document CHEMBL1140172, “5-N-methylated quindoline derivatives as telomeric g-quadruplex stabilizing ligands: effects of 5-N positive charge on quadruplex binding affinity and cell proliferation” (J Med Chem, 2008)
Activity calls are given as the source filed them. The rule behind the calls is not given here.

Legend:
[1] = Inhibition of amplification of synthetic HTG21 telomere assessed as G-quadruplex stabilization by PCR
Procedure, shortened: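 PCR stop assay with HTG21 and its partial complementary oligonucleotide (10 pmol each), 0.16 mM dNTP, 2.5 U Taq and test compound. Program: 94 °C for 3 min, then 30 cycles of 94/58/72 °C for 30 s each. Products run on 15% native PAGE and silver stained. IC50 taken from band optical density as 50% inhibition of PCR.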

[2] = Binding affinity to synthetic HTG21 telomere assessed as conversion of preformed hybrid-type G-quadruplex to antiparallel G-quadruplex structure at 5 uM in presence of K+ ions by CD spectroscopy
Procedure, shortened: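 CD on HTG21 at 5 µM strand in 10 mM Tris-HCl pH 7.4 with 100 mM KCl. Sample heated to 95 °C for 5 min, slowly cooled, held at 4 °C overnight. Titrated with 0–5 mol equiv compound. Scans from 230–450 nm at 25 °C, buffer baseline subtracted, at least three scans averaged.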

[3] = target: Telomerase reverse transcriptase (Homo sapiens, UniProt O14746); experiment: Inhibition of telomerase in human MCF7 cells by cell-free telomerase repeat amplification protocol assay
Procedure, shortened: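 Modified TRAP using 100 ng of MCF-7 extract in 20 mM Tris-HCl pH 8.0 with 63 mM KCl, 1.5 mM MgCl2, 1 mM EGTA, 50 µM dNTPs, primers TSG4/TS/CXext/NT and a TSNT internal control. Compound or water added, 30 min elongation at 30 °C, then 30 PCR cycles. Read-out by 10% native PAGE with silver stain; TelIC50 from band optical density.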

[4] = Binding affinity to synthetic HTG21 telomere assessed as change in G-qudraplex DNA melting temperature at 1 uM by FRET method
[5] = test system: HL-60; experiment: Induction of senescence in human HL60 cells at 0.06 uM administered continuously for 16 days by senescence-associated beta-galactosidase assay; format: functional, cell-based
Procedure, shortened: (§1)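 Cells were treated continuously with 0.06 µM ligand or 0.1% DMSO for 16 days. They were fixed in 2% formaldehyde/0.2% glutaraldehyde for 15 min at room temperature, washed in PBS, and stained overnight at 37 °C with 1 mg/mL X-Gal stain solution.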

[6] = test system: CA46; experiment: Decrease in telomere length in human CA46 cells at 0.06 uM after 16 days by telomeric restriction fragment length assay; format: functional, cell-based
Procedure, shortened: (§2)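 Cells were reseeded every 4 days with continuous compound or 0.1% DMSO for 16 days. Genomic DNA was cut with HinfI/RsaI and run on 0.8% agarose. It was then Southern blotted and probed with a DIG-labelled telomeric repeat probe, detected by anti-DIG alkaline phosphatase chemiluminescence to give TRF length.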

[7] = test system: HL-60; experiment: Cytotoxicity against human HL60 cell after 48 hrs by MTT assay; format: functional, cell-based; details: HL-60, 48 h
Procedure, shortened: (§3)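 MTT assay: cells seeded at 1.0 × 10^3 per well in RPMI-1640 with 10% FBS and exposed to a range of ligand concentrations for 48 h at 37 °C, 5% CO2. MTT added for 4 h, formazan dissolved in DMSO, OD read at 570 nm. Each dose run in triplicate; IC50 from mean OD versus concentration curves.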

[8] = test system: CA46; experiment: Induction of senescence in human CA46 cells at 0.06 uM administered continuously for 16 days by senescence-associated beta-galactosidase assay; format: functional, cell-based; procedure, shortened: as §1
[9] = test system: HL-60; experiment: Decrease in telomere length in human HL60 cells at 0.06 uM after 16 days by telomeric restriction fragment length assay; format: functional, cell-based; procedure, shortened: as §2
[10] = test system: CA46; experiment: Growth inhibition in human CA46 cells assessed as increase in population doubling time at 0.03 uM; format: functional, cell-based
Procedure, shortened: (§4)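 Long-term culture: 1.0 × 10^5 cells per flask with ligand at 0.03 or 0.06 µM, or 0.1% DMSO. Every 4 days cells were counted and reseeded at 1.0 × 10^5 with fresh treatment, for 16 days. Each point done three times.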

[11] = test system: CA46; experiment: Cytotoxicity against human CA46 cell after 48 hrs by MTT assay; format: functional, cell-based; details: CA46, 48 h; procedure, shortened: as §3
[12] = test system: HL-60; experiment: Growth inhibition in human HL60 cells at 0.06 uM after 12 days; format: functional, cell-based; procedure, shortened: as §4
[13] = test system: CA46; experiment: Growth inhibition in human CA46 cells at 0.06 uM after 12 days; format: functional, cell-based; procedure, shortened: as §4
[14] = test system: HL-60; experiment: Decrease in telomere length in human HL60 cells at 0.03 uM after 16 days by telomeric restriction fragment length assay; format: functional, cell-based; procedure, shortened: as §2
[15] = Binding affinity to synthetic [d(T2AG3)] oligonucleotide assessed as increase in DNA melting temperature by NMR spectroscopy
Procedure, shortened: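 1H NMR thermal denaturation of d(T2AG3) at 0.5 mM in 90% H2O/10% D2O with 150 mM KCl and 25 mM potassium phosphate pH 7.0. Spectra recorded every 5 °C from 25–90 °C after 15 min equilibration at each step, Watergate water suppression.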

[16] = test system: HL-60; experiment: Growth inhibition in human HL60 cells assessed as increase in population doubling time at 0.03 uM; format: functional, cell-based; procedure, shortened: as §4
[17] = Binding affinity to synthetic [d(T2AG3)] oligonucleotide by NMR spectroscopy
Procedure, shortened: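 1H NMR titration at 25 °C of HPLC-purified d(T2AG3) at 0.5 mM in 90% H2O/10% D2O with 150 mM KCl and 25 mM potassium phosphate pH 7.0. Watergate water suppression; imino proton shifts monitored.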

[18] = Binding affinity to synthetic Pu27 oligonucleotide by competition dialysis method
Procedure, shortened: (§5)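 Competition dialysis, Tris-HCl 10 mM pH 7.4 with 100 mM NaCl. Each nucleic acid (0.5 mL, 45 µM monomeric unit) in a 1000 MWCO dialysis unit, all dialyzed together against a common ligand solution for 24 h at room temperature. DNA samples brought to 1% SDS. Total ligand in each tube and free ligand in dialysate read by absorbance (425 or 415 nm). Bound = total − free.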

[19] = Binding affinity to synthetic HTG21 telomere by competition dialysis method; procedure, shortened: as §5
[20] = Binding affinity to synthetic HT7 oligonucleotide by competition dialysis method; procedure, shortened: as §5

Chain of Telomerase reverse transcriptase (O14746 whole entry): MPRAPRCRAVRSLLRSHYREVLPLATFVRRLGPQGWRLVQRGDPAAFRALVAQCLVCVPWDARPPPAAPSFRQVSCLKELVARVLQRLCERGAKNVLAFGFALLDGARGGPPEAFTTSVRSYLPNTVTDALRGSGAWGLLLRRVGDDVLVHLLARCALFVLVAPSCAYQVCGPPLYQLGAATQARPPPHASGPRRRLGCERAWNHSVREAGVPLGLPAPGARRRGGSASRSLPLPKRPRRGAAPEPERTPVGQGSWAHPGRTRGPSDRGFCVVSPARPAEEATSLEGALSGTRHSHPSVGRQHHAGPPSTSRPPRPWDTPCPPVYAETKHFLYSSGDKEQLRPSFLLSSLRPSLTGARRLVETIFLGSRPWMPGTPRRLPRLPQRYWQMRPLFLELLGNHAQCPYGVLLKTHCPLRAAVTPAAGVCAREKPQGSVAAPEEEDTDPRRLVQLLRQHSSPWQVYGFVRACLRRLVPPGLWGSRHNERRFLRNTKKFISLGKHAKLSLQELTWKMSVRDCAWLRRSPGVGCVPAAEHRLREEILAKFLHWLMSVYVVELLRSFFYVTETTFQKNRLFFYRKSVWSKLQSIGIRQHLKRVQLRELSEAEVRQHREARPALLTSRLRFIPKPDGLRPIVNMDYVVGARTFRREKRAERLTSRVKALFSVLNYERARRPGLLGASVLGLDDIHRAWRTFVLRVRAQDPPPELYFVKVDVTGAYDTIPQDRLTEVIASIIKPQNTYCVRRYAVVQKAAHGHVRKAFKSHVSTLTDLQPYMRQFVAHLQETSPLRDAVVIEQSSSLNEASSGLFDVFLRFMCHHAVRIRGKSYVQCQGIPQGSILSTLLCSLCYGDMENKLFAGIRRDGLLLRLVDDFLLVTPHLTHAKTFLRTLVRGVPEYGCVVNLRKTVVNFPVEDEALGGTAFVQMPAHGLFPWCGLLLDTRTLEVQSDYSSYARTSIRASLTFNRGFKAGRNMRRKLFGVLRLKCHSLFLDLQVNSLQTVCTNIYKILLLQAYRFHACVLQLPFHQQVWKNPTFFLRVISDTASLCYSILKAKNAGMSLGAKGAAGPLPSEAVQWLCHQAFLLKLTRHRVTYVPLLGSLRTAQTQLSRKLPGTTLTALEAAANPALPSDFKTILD

IC50 [1] [µM] | Activity [2] | IC50 [3] [µM] | ΔTm [4] [°C] | Compound | other results
9 | Active | 0.4 | 15 | CN(C)CCCNc1c2ccccc2[n+](C)c2c1[nH]c1c(F)cc(F)cc12 | 
8 | Active | 0.31 | 14 | CN(C)CCCNc1c2ccccc2[n+](C)c2c1[nH]c1ccc(F)cc12 | Activity [5]: Active; Activity [6]: Active; IC50 [7]: 1.21 µM; Activity [8]: Active; Activity [9]: Active; Activity [10]: Active; IC50 [11]: 1.36 µM; Activity [12]: Active; Activity [13]: Active; Activity [14]: Active; ΔTm [15]: 25 °C; Activity [16]: Active; Activity [17]: Active
> 20 | Active |  | 10 | C[n+]1c2ccccc2c(NCCCO)c2oc3ccccc3c21 | 
11.5 | Active |  | 11 | CN(C)CCNc1c2ccccc2[n+](C)c2c1oc1ccccc12 | 
5.5 | Active | 0.27 | 15 | CCN(CC)CCCNc1c2ccccc2[n+](C)c2c1[nH]c1c(F)cc(F)cc12 | 
> 20 | Active |  | 7 | C[n+]1c2ccccc2c(NCCCO)c2[nH]c3ccccc3c21 | 
> 20 | Active |  | 5 | C[n+]1c2ccccc2c(NCCO)c2[nH]c3ccccc3c21 | 
5 | Active | 0.2 | 18 | CCN(CC)CCCNc1c2ccccc2[n+](C)c2c1[nH]c1ccc(F)cc12 | 
6.1 | Active | 0.37 | 14 | CN(C)CCCNc1c2ccccc2[n+](C)c2c1oc1ccccc12 | 
4.5 | Active | 0.22 | 17 | CN(C)CCCNc1c2ccccc2[n+](C)c2c1[nH]c1ccccc12 | Activity [18]: Active; Activity [19]: Active; Activity [20]: Active
15 | Active |  | 11 | CCN(CC)CCNc1c2ccccc2[n+](C)c2c1[nH]c1c(F)cc(F)cc12 | 
> 20 | Active |  | 10 | C[n+]1c2ccccc2c(NCCN2CCOCC2)c2[nH]c3ccccc3c21 | 
13 | Active |  | 12 | CCN(CC)CCNc1c2ccccc2[n+](C)c2c1oc1ccccc12 | 
10.3 | Active |  | 13 | CN(C)CCNc1c2ccccc2[n+](C)c2c1[nH]c1ccccc12 | 
18 | Active |  | 12 | CCN(CC)CCNc1c2ccccc2[n+](C)c2c1[nH]c1ccc(F)cc12 | 
13 | Active |  | 14 | CN(C)CCNc1c2ccccc2[n+](C)c2c1[nH]c1ccc(F)cc12 | 
5.1 | Active | 0.16 | 19 | CCN(CC)CCCNc1c2ccccc2[n+](C)c2c1[nH]c1ccccc12 | 
> 20 | Active |  | 4 | C[n+]1c2ccccc2c(NCCO)c2oc3ccccc3c21 | 
18 | Active |  | 13 | C[n+]1c2ccccc2c(NCCCN2CCOCC2)c2oc3ccccc3c21 | 
> 20 | Active |  | 9 | C[n+]1c2ccccc2c(NCCN2CCOCC2)c2oc3ccccc3c21 | 
> 20 | Active |  | 12 | C[n+]1c2ccccc2c(NCCCN2CCOCC2)c2[nH]c3ccccc3c21 | 
12 | Active |  | 12 | CCN(CC)CCNc1c2ccccc2[n+](C)c2c1[nH]c1ccccc12 | 
5.7 | Active |  | 15 | CCN(CC)CCCNc1c2ccccc2[n+](C)c2c1oc1ccccc12 | 
> 20 | Active |  | 11 | CN(C)CCNc1c2ccccc2[n+](C)c2c1[nH]c1c(F)cc(F)cc12 | 

Compound | IC50 [1] [µM] | Activity [2] | IC50 [3] [µM] | ΔTm [4] [°C] | other results
CN(C)CCCNc1c2ccccc2nc2c1[nH]c1ccccc12 | > 20 |  | 0.63 | 9 | 
